For three molecules, Kd, EC50 and Activity results are on record in ChEMBL document CHEMBL1147981, “Small molecule activators of SIRT1 as therapeutics for the treatment of type 2 diabetes” (Nature, 2007).

The source made the active and inactive calls. The calls are words filed in the database; no cut-off is given here.

Assay [1] has as its target T1, NAD-dependent protein deacetylase sirtuin-1 (Homo sapiens, UniProt Q96EB6).
T1 sequence (Q96EB6 whole entry): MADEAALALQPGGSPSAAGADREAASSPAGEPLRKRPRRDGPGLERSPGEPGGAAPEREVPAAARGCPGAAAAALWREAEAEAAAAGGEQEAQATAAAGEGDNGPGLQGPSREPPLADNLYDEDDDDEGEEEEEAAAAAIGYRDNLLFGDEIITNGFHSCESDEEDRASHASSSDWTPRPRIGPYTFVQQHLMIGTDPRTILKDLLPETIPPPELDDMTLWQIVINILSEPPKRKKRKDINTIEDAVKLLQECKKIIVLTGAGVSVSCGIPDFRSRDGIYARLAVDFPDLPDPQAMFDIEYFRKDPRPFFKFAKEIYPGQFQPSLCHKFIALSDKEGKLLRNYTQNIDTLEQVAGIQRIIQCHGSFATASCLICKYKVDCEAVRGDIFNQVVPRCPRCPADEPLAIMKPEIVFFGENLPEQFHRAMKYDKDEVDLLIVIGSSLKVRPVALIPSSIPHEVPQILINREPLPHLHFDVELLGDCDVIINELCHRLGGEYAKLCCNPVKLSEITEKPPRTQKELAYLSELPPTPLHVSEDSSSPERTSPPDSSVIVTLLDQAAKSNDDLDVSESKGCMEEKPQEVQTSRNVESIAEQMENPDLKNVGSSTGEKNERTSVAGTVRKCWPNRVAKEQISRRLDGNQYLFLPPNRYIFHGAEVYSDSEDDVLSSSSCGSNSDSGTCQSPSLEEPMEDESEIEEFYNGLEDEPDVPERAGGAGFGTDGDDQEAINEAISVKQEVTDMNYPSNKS
Kind of assay: Binding affinity to human SIRT1 by isothermal titration calorimetry. On the technique in general: ITC needs no label: the signal is the heat of the interaction.

The target of assay [2] is T2, NAD-dependent protein deacetylase sirtuin-2 (Homo sapiens, UniProt Q8IXJ6).
T2 sequence (Q8IXJ6 whole entry): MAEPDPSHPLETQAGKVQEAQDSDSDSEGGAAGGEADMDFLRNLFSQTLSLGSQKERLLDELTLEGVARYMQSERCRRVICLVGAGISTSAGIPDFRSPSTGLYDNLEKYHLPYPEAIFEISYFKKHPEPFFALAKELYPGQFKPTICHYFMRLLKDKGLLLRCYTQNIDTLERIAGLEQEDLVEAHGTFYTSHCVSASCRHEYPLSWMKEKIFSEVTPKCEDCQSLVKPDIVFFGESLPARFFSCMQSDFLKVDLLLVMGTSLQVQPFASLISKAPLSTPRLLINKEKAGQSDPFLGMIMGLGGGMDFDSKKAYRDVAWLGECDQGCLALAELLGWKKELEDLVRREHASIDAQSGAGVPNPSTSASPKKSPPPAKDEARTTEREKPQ
Kind of assay: Activation of SIRT2 by mass spectrometry assay.

The target in assay [3] is T3, NAD-dependent protein deacetylase sirtuin-1 (Homo sapiens) (UniProt Q96EB6).
T3 sequence (whole entry): T1 sequence (Q96EB6 whole entry)
Kind of assay: Activation of human SIRT1 assessed as decrease in Km of enzyme for acetylated peptide substrate by mass spectrometry assay.

The target in assay [4] is T1, NAD-dependent protein deacetylase sirtuin-1. Kind of assay: (§1) Activation of human SIRT1 expressed in Escherichia coli BL21 by mass spectrometry assay.
For assay [5], the target named is T3, NAD-dependent protein deacetylase sirtuin-1 (Homo sapiens). Described as §1.
Assay [6] has as its target T4, NAD-dependent protein deacetylase sirtuin-3, mitochondrial (Homo sapiens, UniProt Q9NTG7).
T4 sequence (Q9NTG7 whole entry): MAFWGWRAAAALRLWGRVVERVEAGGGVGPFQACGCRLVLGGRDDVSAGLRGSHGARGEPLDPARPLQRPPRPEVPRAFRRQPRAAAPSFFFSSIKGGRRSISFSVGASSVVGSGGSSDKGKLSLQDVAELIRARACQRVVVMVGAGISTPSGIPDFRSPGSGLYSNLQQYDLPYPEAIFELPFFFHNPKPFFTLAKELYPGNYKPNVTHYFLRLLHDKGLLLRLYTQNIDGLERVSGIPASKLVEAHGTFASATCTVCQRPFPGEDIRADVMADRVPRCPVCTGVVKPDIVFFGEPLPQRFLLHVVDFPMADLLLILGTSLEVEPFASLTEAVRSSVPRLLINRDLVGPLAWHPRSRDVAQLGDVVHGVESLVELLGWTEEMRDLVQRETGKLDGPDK
In words: Activation of SIRT3 by mass spectrometry assay.

Assay [7] addresses T3, NAD-dependent protein deacetylase sirtuin-1 (Homo sapiens). Kind of assay: Activation of SIRT1 in human U2OS cells assessed as decrease in deacetylation level at 10 uM. The format is cell-based. Put shortly:
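U-2 OS cells seeded 1.5 × 10⁴/well; compounds in DMSO added after 24 h, then doxorubicin 1 μg/ml final to induce p53. Fixed, permeabilized, immunostained for Ac-Lys382-p53 and beta-tubulin, infrared scan; background-corrected acetyl signal normalized to tubulin, then to vehicle as % acetylated p53. Replicate plates co-treated with a SIRT1-specific inhibitor.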

For assay [8] the target is unchanged. Kind of assay: Activation of human SIRT1-G (235-664) construct by mass spectrometry assay relative to control.
The target is the same in assay [9]. Kind of assay: Activation of human SIRT1-E (225-664) construct by mass spectrometry assay relative to control.
Assay [10] is filed under the species Mus musculus. In words: Reduction of insulin level in chow-fed C57BL/6 mouse. The format is functional, organism-based.
Assay [11] relates to Mus musculus. In words: Effect on body weight in diabetic Lep ob/ob mouse model at 1000 mg/kg, po. In kind it is functional, organism-based. On the set-up: dose 1000 mg/kg. Put shortly:
(§2)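 ob/ob mice received at 6 weeks, kept on 60%-fat diet from at least one week before study; ~40-45 g; grouped by body weight and glucose; once-daily oral gavage in 2% HPMC + 0.2% DOSS. One-way ANOVA with Dunnett's test vs control, p<0.05.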

For assay [12], the system named is Mus musculus. In words: Reduction of blood glucose level in diabetic Lep ob/ob mouse model at 1000 mg/kg, po after 3 weeks. The format is functional, organism-based. On the set-up: dose 1000 mg/kg. Summed up: as §2
Assay [13] concerns the target T3, NAD-dependent protein deacetylase sirtuin-1 (Homo sapiens). Kind of assay: Activation of human SIRT1-B (172-664) construct by mass spectrometry assay relative to control.
Assay [14] has the same target. In words: Activation of human SIRT1-F (230-664) construct by mass spectrometry assay relative to control.
Assay [15] relates to Mus musculus. Kind of assay: Reduction of blood glucose level in DIO C57BL/6 mouse model at 500 mg/kg, po after 4 weeks. The format is functional, organism-based. On the set-up: dose 500 mg/kg. Put shortly:
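Male C57BL/6 mice, started at nine weeks, fed 60%-fat diet until mean weight ~40 g; 6-10 per group; once-daily oral gavage in 2% HPMC + 0.2% DOSS. Fed glucose at 2, 4, 6, 8, 10 weeks; IPGTT after 5 weeks; ITT after 10 weeks. One-way ANOVA with Dunnett's test vs control, p<0.05.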

Assay [16] concerns the target T3, NAD-dependent protein deacetylase sirtuin-1 (Homo sapiens). In words: Activation of human SIRT1-A (156-664) construct by mass spectrometry assay relative to control.
Assay [17] shares this target. Kind of assay: Activation of human SIRT1-H (240-664) construct by mass spectrometry assay relative to control.
The target is the same in assay [18]. In words: Activation of human SIRT1-C construct by mass spectrometry assay relative to control.
For assay [19] the target is unchanged. Kind of assay: Activation of human SIRT1-D (219-664) construct by mass spectrometry assay relative to control.
Assay [20] shares this target. In words: Activation of SIRT1 in human U2OS cells assessed as decrease in p53 deacetylation level at 100 uM. In kind it is cell-based. Summed up: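 U-2 OS cells plated at 1.5 X 10⁴ cells/well; compounds (DMSO) added after 24 h, then doxorubicin (1 μg/ml final) to induce p53. Replicate plates were co-treated with a SIRT1-specific inhibitor. Cells were fixed, permeabilized and immunostained for Ac-Lys382-p53 and beta-tubulin, with infrared scanning. Signals were background-corrected, normalized to tubulin, then to vehicle (% acetylated p53).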

Consider `COc1cc(C(=O)Nc2ccccc2-c2cn3c(CN4CCNCC4)csc3n2)cc(OC)c1OC`, for which the affinity in assay [1], expressed as Kd, was 16.2 µM. In addition, the results for the EC50 in [2], in [4] and in assay [6] were more than 300 µM, 2.9 µM and more than 300 µM, respectively. Moreover, the result in [3] and in [7] was Active. In assay [5], the Activity turned out to be 447%.

With `O=C(Nc1ccccc1-c1cn2c(CN3CC[C@@H](O)C3)csc2n1)c1ccc2ccccc2c1`, the EC50 in assay [2] is more than 300 µM; in assay [4], 0.36 µM; in assay [6] it was more than 300 µM. Also, the result in [3] and in [7] was Active. The Activity in [5] was determined as 296%.

`Oc1ccc(/C=C/c2cc(O)cc(O)c2)cc1` [RESVERATROL]: the Activity came out at 1.2 in assay [8]; 1.3 in assay [9]; 1.7 in [13]; 1.1 in assay [14]; 1.8 in assay [16]; 1.2 in assay [17]. The Activity in assay [5] worked out at 201%; in assay [18] it was 1.9; in assay [19], 1.3. Moreover, the result in assay [10], in assay [12], in assay [15], in assay [3] and in [20] was Active. In assay [11], the outcome was inactive. Besides, the EC50 in assay [2] and in [6] was more than 300 µM each time.

A word on the Kd: it is the equilibrium constant for the complex coming apart. Higher therefore signals weaker binding. One may read the EC50 as the concentration needed to bring the measured effect to its halfway point. Lower therefore signals a more potent agent.
